Assay outcomes as filed in PubChem BioAssay.
MEX-5 binding: MEX-5 zinc finger RNA-binding disruptors – biochemical, C. elegans, fluorescence polarization, MLPCN library, primary screen | MEX-5/FITC-TCR2 RNA binding; hits give low values | activity score (negative = inhibition of binding), % at 10 µM | 0.38% of 300,000 active;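 active = inhibition past about -25% in most replicates, and total fluorescence under double the plate's negative control median, limit read from the data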;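 also: 0% = DMSO and -100% = 5 µM competing unlabeled TCR2 RNA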
Target sequence (Q9XUB2 whole entry, looked up): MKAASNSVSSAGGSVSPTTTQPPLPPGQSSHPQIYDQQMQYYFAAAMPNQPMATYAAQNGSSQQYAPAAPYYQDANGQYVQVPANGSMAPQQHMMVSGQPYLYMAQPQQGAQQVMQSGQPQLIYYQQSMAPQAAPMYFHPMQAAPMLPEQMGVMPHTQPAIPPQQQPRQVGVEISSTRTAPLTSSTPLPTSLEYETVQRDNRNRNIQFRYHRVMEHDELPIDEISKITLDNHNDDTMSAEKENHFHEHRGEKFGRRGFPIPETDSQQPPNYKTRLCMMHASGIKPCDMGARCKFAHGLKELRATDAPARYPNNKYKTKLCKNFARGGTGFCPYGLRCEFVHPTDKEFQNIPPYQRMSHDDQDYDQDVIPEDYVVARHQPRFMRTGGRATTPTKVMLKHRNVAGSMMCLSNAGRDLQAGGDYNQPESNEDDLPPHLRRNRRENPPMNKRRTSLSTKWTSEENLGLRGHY
Bcl-xL primary: inhibitors of human Bcl-xL, primary screen, biochemical, fluorescence polarization, HTS; Bcl-2-like protein 1 (Homo sapiens), Q07817; inhibition, % at 10.9 µM; AID 2129, 2009; 0.7% of 320,000 active; GST-Bcl-xL / FITC-Bim BH3 peptide fluorescence polarization;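 active = inhibition above the mean of all tested compounds plus 3 SD, cutoff set per campaign, cut at about 30% in these data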;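 also: 0% = DMSO wells and 100% = unlabeled Bim-BH3 peptide competitor; inhibitors lower millipolarization by displacing the labeled peptide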
Target sequence (Q07817 whole entry, looked up): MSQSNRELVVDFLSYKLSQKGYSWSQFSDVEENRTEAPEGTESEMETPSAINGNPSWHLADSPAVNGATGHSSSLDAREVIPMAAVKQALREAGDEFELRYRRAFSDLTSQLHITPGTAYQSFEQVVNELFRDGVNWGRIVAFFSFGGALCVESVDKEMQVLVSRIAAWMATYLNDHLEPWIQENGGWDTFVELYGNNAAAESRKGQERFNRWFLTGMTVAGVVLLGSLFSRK
VIM-2 inhibitor: VIM-2 metallo-beta-lactamase inhibitors, primary screen, biochemical, epi-absorbance readout, Pseudomonas aeruginosa enzyme. purified VIM-2, nitrocefin hydrolysis, epi-absorbance fluorescence. inhibition, % at 5.6 µM. 0.89% of 290,000 active;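 active = inhibition above the mean of all tested compounds plus 3 SD, cutoff set per screening run, cut at about 7.5% in these data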;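 also: red hydrolysis product quenches plate fluorescence so inhibitors raise well fluorescence; 0% = enzyme with DMSO and 100% = DMSO without enzyme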
IMP-1 inh: IMP-1 metallo-beta-lactamase inhibitors, primary screen, biochemical, epi-absorbance readout, Pseudomonas aeruginosa enzyme. metallo-beta-lactamase IMP-1 (Pseudomonas aeruginosa). purified IMP-1, nitrocefin hydrolysis, epi-absorbance fluorescence. inhibition, % at 5.6 µM. 0.45% of 290,000 active;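 active = inhibition above the mean plus 3 SD of all compounds in the same screening run, cut at about 4.5% in these data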;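 also: 0% = IMP-1 with DMSO and 100% = DMSO wells lacking enzyme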
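assay system = purified recombinant IMP-1 metallo-beta-lactamase enzyme | schedule = 15 min preincubation plus 25 min reaction at 25 °C | signal = Epi-absorbance fluorescence, 480 nm excitation, 530 nm emission | read-out basis = percent inhibition from optical density relative to buffer-blank wells | controls = IMP-1 with DMSO as 0%, enzyme-free DMSO as 100%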
GLD-1 RNA inh: GLD-1/TGE RNA complex disruptors, primary screen, biochemical, fluorescence polarization; purified GLD-1 + fluorescein TGE RNA; inhibition, % at 5.96 µM; 0.44% of 320,000 active;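 active = percent inhibition above a per-plate cutoff, the plate mean of test compounds plus 3 SD, cut at about 30% in these data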;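 also: 0% = DMSO wells with GLD-1 and probe and 100% = wells lacking GLD-1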
EBV gp42 block: Epstein-Barr virus gp42 inhibitors, primary screen, biochemical, uHTS, fluorescence polarization; inhibition, % (tested at 21.74 µM); 0.42% of 220,000 active; Glycoprotein 42 (Epstein-Barr virus (strain AG876)), Q1HVG2; Fluorescence polarization binding assay, mP read-out; AID 1085, 2008; in the data active = inhibition above about 50%
Numbers without * were called inactive; ! = not active in a repeat. In the library only some 2.2% were active in any assay of this set; here they are far more common.

Results for CC(=O)c1ccc(Nc2c3c(c(C#N)c4nc5ccccc5n24)CCC3)cc1 ?
MEX-5 binding: -2; Bcl-xL primary: -13; VIM-2 inhibitor: 3; IMP-1 inh: 1; GLD-1 RNA inh: -19; EBV gp42 block: -29

Results for O=[N+]([O-])c1ccc(O)c2cccnc12 ?
MEX-5 binding: -4; Bcl-xL primary: 44*; VIM-2 inhibitor: -2; IMP-1 inh: -1; GLD-1 RNA inh: 13; EBV gp42 block: 31

What do the screens show for `Cc1ccc2c(Cl)c(C(=O)NC3CC3)sc2c1`?
VIM-2 inhibitor: 0; IMP-1 inh: -1

How did NC(=O)C1=C[C@@H](c2csc3ccccc23)C[C@@H](OCCCCO)O1 do in these assays?
MEX-5 binding: -1; Bcl-xL primary: 3; VIM-2 inhibitor: 3; IMP-1 inh: 6.3*; GLD-1 RNA inh: -3; EBV gp42 block: -13

How did COc1cccc(C(=O)NCC2(c3ccc(OC)c(OC)c3)CCCC2)c1 do in these assays?
MEX-5 binding: -2; Bcl-xL primary: 2; VIM-2 inhibitor: 1; IMP-1 inh: -1; GLD-1 RNA inh: 9

What do the screens show for `CC(C(=O)NCCCc1ccccc1)n1cccc1C(=O)c1ccccc1` (stereo not drawn)?
MEX-5 binding: 2; Bcl-xL primary: 2; VIM-2 inhibitor: -2; IMP-1 inh: -1; GLD-1 RNA inh: 4

What do the screens show for `COc1ccc(-c2cc(-c3ccccc3O)[nH]n2)cc1OC`?
MEX-5 binding: -2; Bcl-xL primary: 2; VIM-2 inhibitor: -5; IMP-1 inh: -2; GLD-1 RNA inh: 6; EBV gp42 block: -5

What do the screens show for `CCOC(=O)C1CCN(S(=O)(=O)c2ccc(CN3C(=O)c4cccnc4C3=O)cc2)CC1`?
MEX-5 binding: 0; Bcl-xL primary: -11; VIM-2 inhibitor: 2; IMP-1 inh: -3; GLD-1 RNA inh: -10

What do the screens show for `c1ccc(CNc2ncnc3ccccc23)cc1`?
MEX-5 binding: -1; Bcl-xL primary: 0; VIM-2 inhibitor: 1; IMP-1 inh: -2; GLD-1 RNA inh: -3; EBV gp42 block: -13

What do the screens show for `Cn1cc(Cl)c(C(=O)Nc2nc3ccc([N+](=O)[O-])cc3s2)n1`?
MEX-5 binding: 1; Bcl-xL primary: 4; VIM-2 inhibitor: -2; IMP-1 inh: -5; GLD-1 RNA inh: 1; EBV gp42 block: 67*

Results for COc1ccc(-c2cc(=O)c3c(OC)c(OC)c(OC)c(OC)c3o2)cc1OC ?
MEX-5 binding: 0; Bcl-xL primary: 5; VIM-2 inhibitor: 10*!; IMP-1 inh: -1; GLD-1 RNA inh: 4; EBV gp42 block: -8

Results for COc1ncnc2c1NC1=C(S2)C(=NCCC(=O)O)CC(C)(C)C1 ?
MEX-5 binding: -52*; Bcl-xL primary: 144*; VIM-2 inhibitor: -2; IMP-1 inh: -2; GLD-1 RNA inh: 103*; EBV gp42 block: 140*

What do the screens show for `Cc1cc2nc3c(=O)[nH]c(=S)[nH]c3nc2cc1NC(=O)C(F)(F)F`?
MEX-5 binding: inconclusive; Bcl-xL primary: active; VIM-2 inhibitor: -4; IMP-1 inh: 1; GLD-1 RNA inh: 185*

What do the screens show for `COCCNc1c2c(c(C#N)c3nc4ccccc4n13)CCCC2`?
MEX-5 binding: 1; Bcl-xL primary: 4; VIM-2 inhibitor: 8; IMP-1 inh: -4; GLD-1 RNA inh: 8; EBV gp42 block: -16

How did COc1cc(/C=C(\C#N)C(=O)NCC2CCCO2)c([N+](=O)[O-])cc1OC (stereo not drawn) do in these assays?
MEX-5 binding: 0; Bcl-xL primary: -12; VIM-2 inhibitor: -4; IMP-1 inh: -2; GLD-1 RNA inh: 2; EBV gp42 block: -29

Results for COc1ccc(C2OC34CCCCC3C(C#N)(C#N)C2(C#N)C(=N)O4)cc1 (stereo not drawn) ?
MEX-5 binding: -84*; Bcl-xL primary: 135*; VIM-2 inhibitor: -1; IMP-1 inh: -1; GLD-1 RNA inh: 101*; EBV gp42 block: -3

Results for COc1cccc(/C=C2\SC(=S)N(CCC(=O)NC3C=CS(=O)(=O)C3)C2=O)c1 (stereo not drawn) ?
MEX-5 binding: -2; Bcl-xL primary: 6; VIM-2 inhibitor: 0; IMP-1 inh: 8.2*; GLD-1 RNA inh: -3

What do the screens show for `COc1cc(/C=C(\C#N)C(=O)NCCc2ccccc2)cc(OC)c1O`?
MEX-5 binding: 4; Bcl-xL primary: -29; VIM-2 inhibitor: -3; IMP-1 inh: -4; GLD-1 RNA inh: -82; EBV gp42 block: -80

What do the screens show for `CCCn1c(C(C)Nc2nc(-c3cccc(Br)c3)cs2)nc2ccccc21` (stereo not drawn)?
MEX-5 binding: 1; Bcl-xL primary: -8; VIM-2 inhibitor: 7.9*; IMP-1 inh: -1; GLD-1 RNA inh: 5

Results for Cc1cccn2c(=O)c(C=C(C#N)C#N)c(N3CCN(C)CC3)nc12 ?
MEX-5 binding: -10; Bcl-xL primary: 58*; VIM-2 inhibitor: 2; IMP-1 inh: -2; GLD-1 RNA inh: 25

What do the screens show for `CC1OC23CCCCC2C(C#N)(C(=N)O3)C1(C#N)C#N` (stereo not drawn)?
MEX-5 binding: 1; Bcl-xL primary: 26; VIM-2 inhibitor: -1; IMP-1 inh: -1; GLD-1 RNA inh: 15; EBV gp42 block: -14

Results for CSCC[C@H](N)C(=O)N1CCC(C(=O)N[C@H](C)C(=O)Nc2ccc(C(C)C)cc2)CC1 ?
MEX-5 binding: -1; Bcl-xL primary: 2; VIM-2 inhibitor: -4; IMP-1 inh: -2; GLD-1 RNA inh: 3

Results for CC1(C)N([O-])c2cc([N+](=O)[O-])ccc2[N+]1=O ?
Bcl-xL primary: 35*; VIM-2 inhibitor: -4; IMP-1 inh: -3; GLD-1 RNA inh: 8; EBV gp42 block: -16

Results for COC(=O)CCC(=O)OC1(C)C(=O)C2=CN(CCc3ccccn3)C(c3ccc(OC)cc3)=CC2=C(Br)C1=O (stereo not drawn) ?
MEX-5 binding: inconclusive; Bcl-xL primary: 36*; GLD-1 RNA inh: 30

How did NC(=S)N/N=C/c1cccc(O)c1O do in these assays?
MEX-5 binding: -38*; Bcl-xL primary: 9; VIM-2 inhibitor: -3; IMP-1 inh: -2; GLD-1 RNA inh: 1; EBV gp42 block: 5

How did COCCNc1cc(C)nc2cc(-c3ccc(C)cc3)nn12 do in these assays?
MEX-5 binding: 0; Bcl-xL primary: 8; VIM-2 inhibitor: 0; IMP-1 inh: -1; GLD-1 RNA inh: -2; EBV gp42 block: -31

What do the screens show for `Nc1ccc2c(c1Cl)C(=O)c1ccc(N)c(Cl)c1C2=O`?
MEX-5 binding: -3; VIM-2 inhibitor: 1; IMP-1 inh: -1; EBV gp42 block: 76*

How did CCC1CCCCN1CCCNC(=O)c1c(O)nc2ccccn2c1=O (stereo not drawn) do in these assays?
MEX-5 binding: 0; Bcl-xL primary: 6; VIM-2 inhibitor: -1; IMP-1 inh: -4; GLD-1 RNA inh: 10
